Results as given in ChEMBL document CHEMBL4699489, “Optimized Opioid-Neurotensin Multitarget Peptides: From Design to Structure-Activity Relationship Studies” (J Med Chem, 2020).
Numbered stars: 1 amine (or outer) side, 2 acyl side, 3 side chain; on linkers, the order of the positions; unused ones are H or OH. Square brackets hold non-standard residues; d marks the D form. Peptide text beside a SMILES is read from it. X1 = O=C1[C@@H](N[*:1])Cc2ccccc2CN1CCC(=O)[*:2]; X2 = O=C([C@@H]1Cc2cc(O)ccc2CN1[*:1])[*:2]; Dmt = Cc1cc(O)cc(C)c1C[C@H](N)C(=O)O; Tle = CC(C)(C)[C@H](N)C(=O)O

How the values were obtained:
[1] = biological target: T1, Mu-type opioid receptor (Homo sapiens, UniProt P35372); experiment: Displacement of [3H]-DAMGO from recombinant human mu opioid receptor expressed in CHO cell membrane incubated for 60 mins by liquid scintillation counting method; assay type: cell membranes
Outline: (§1)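 Membranes from CHO-hMOR, -hDOR or -hKOR cells, homogenized and washed in 50 mM Tris-HCl pH 7.4. Membranes (15–20 μg) incubated with [3H]DAMGO (MOR), [3H]diprenorphine (DOR) or [3H]U69,593 (KOR) plus graded peptide, 60 min at 25 °C. Nonspecific binding with 1–10 μM of the unlabelled ligand. GF/C filtration, scintillation counting. Ki by Cheng–Prusoff. Duplicate, three independent experiments.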

[2] = biological target: T2, Delta-type opioid receptor (Homo sapiens, UniProt P41143); experiment: Displacement of [3H]-Diprenorphine from recombinant human delta opioid receptor expressed in CHO cell membrane incubated for 60 mins by liquid scintillation counting method; assay type: cell membranes; outline: as §1
[3] = biological target: T3, Kappa-type opioid receptor (Homo sapiens, UniProt P41145); experiment: Displacement of [3H]-U69593 from recombinant human kappa opioid receptor expressed in CHO cell membrane incubated for 60 mins by liquid scintillation counting method; assay type: cell membranes; outline: as §1
[4] = biological target: T4, Neurotensin receptor type 1 (Homo sapiens, UniProt P30989); experiment: Displacement of [125I]-neurotensin from human recombinant NTS1 stably expressed in CHO-K1 cell membranes incubated for 60 mins by gamma counter method
[5] = biological target: Neurotensin receptor type 2 (Homo sapiens, UniProt O95665); experiment: Displacement of [125I]-neurotensin from human recombinant NTS2 stably expressed in human 1321N1 cell membranes incubated for 60 mins by gamma counter method
[6] = biological target: T1, Mu-type opioid receptor; experiment: Potency index, ratio of PK20 Ki to test compound Ki for displacement of [3H]-DAMGO from recombinant human mu opioid receptor expressed in CHO cell membranes
[7] = biological target: T1, Mu-type opioid receptor; experiment: Agonist activity at human MOR stably expressed in CHO cell membranes assessed as stimulation of [35S]-GTPgammaS binding incubated for 1 hr by liquid scintillation counting assay; assay type: functional
Outline: (§2)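 Membranes from CHO cells stably expressing hMOR, hDOR or hKOR, prepared in 20 mM HEPES, 10 mM MgCl2, 100 mM NaCl, pH 7.4. Membranes (5–10 μg) incubated with 0.05 nM [35S]GTPγS, 10 μM GDP and graded peptide concentrations, 60 min at 25 °C. Nonspecific binding with 10 μM GTPγS, basal without ligand. GF/B filtration, scintillation counting. EC50 and Emax by nonlinear regression; Emax relative to DAMGO, DPDPE or U69,593. Duplicate, three independent experiments.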

[8] = biological target: T1, Mu-type opioid receptor; experiment: Agonist activity at human MOR expressed in CHO cell membranes assessed as stimulation of [35S]-GTPgammaS binding incubated for 1 hr by liquid scintillation counting assay relative to DAMGO; assay type: functional; conditions: filed as agonist, time 60.0 min; outline: as §2
[9] = biological target: T1, Mu-type opioid receptor; experiment: Agonist activity at human MOR expressed in human U2OS cells assessed as increase in beta arrestin2 recruitment incubated for 90 mins by pathhunter beta-arrestin assay; assay type: cell-based
Outline: (§3)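 U2OS cells stably coexpressing hMOR and enzyme acceptor-tagged β-arrestin-2, seeded at 5000 cells/well and kept 24 h at 37 °C. Graded peptide concentrations in PBS added for 90 min at 37 °C, then detection mix for 60 min at room temperature. Chemiluminescence read-out. EC50 and Emax (relative to DAMGO) by nonlinear regression. Duplicate, three independent experiments.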

[10] = biological target: T1, Mu-type opioid receptor; experiment: Agonist activity at human MOR expressed in human U2OS cells assessed as increase in beta arrestin2 recruitment incubated for 90 mins by pathhunter beta-arrestin assay relative to DAMGO; assay type: cell-based; conditions: filed as partial agonist; outline: as §3
[11] = biological target: T2, Delta-type opioid receptor; experiment: Agonist activity at human DOR stably expressed in CHO cell membranes assessed as stimulation of [35S]-GTPgammaS binding incubated for 1 hr by liquid scintillation counting assay; assay type: functional; outline: as §2
[12] = biological target: T2, Delta-type opioid receptor; experiment: Agonist activity at human DOR stably expressed in CHO cell membranes assessed as stimulation of [35S]-GTPgammaS binding incubated for 1 hr by liquid scintillation counting assay relative to DPDPE; assay type: functional; conditions: filed as agonist, time 60.0 min; outline: as §2
[13] = biological target: T3, Kappa-type opioid receptor; experiment: Agonist activity at human KOR stably expressed in CHO cell membranes assessed as stimulation of [35S]-GTPgammaS binding incubated for 1 hr by liquid scintillation counting assay; assay type: functional; outline: as §2
[14] = biological target: T3, Kappa-type opioid receptor; experiment: Agonist activity at human KOR stably expressed in CHO cell membranes assessed as stimulation of [35S]-GTPgammaS binding incubated for 1 hr by liquid scintillation counting assay relative to U69593; assay type: functional; conditions: time 60.0 min; outline: as §2
[15] = biological target: T4, Neurotensin receptor type 1; experiment: Agonist activity at human NTS1 expressed in HEK293 cells co-expressing Galphaq/RlucII/GFP10-Ggamma1/Gbeta1 assessed as increase in Gq activation incubated for 10 mins in presence of coelenterazine 400A by BRET assay relative to NT (8-13); assay type: cell-based
[16] = biological target: T4, Neurotensin receptor type 1; experiment: Agonist activity at human NTS1 expressed in HEK293 cells co-expressing Galphaq/RlucII/GFP10-Ggamma1/Gbeta1 assessed as increase in Galphaq activation incubated for 10 mins in presence of coelenterazine 400A by BRET assay; assay type: cell-based

T2 sequence (P41143 whole entry): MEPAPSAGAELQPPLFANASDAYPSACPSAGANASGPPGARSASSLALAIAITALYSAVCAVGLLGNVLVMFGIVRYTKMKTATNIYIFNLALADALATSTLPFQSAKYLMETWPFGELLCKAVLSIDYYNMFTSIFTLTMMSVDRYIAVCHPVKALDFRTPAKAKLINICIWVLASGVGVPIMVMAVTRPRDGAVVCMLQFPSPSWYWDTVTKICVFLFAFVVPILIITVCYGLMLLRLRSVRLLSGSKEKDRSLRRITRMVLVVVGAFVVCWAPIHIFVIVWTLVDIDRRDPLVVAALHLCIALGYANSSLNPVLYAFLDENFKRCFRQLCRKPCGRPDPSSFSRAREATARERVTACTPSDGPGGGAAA
Neurotensin receptor type 2, sequence (O95665 whole entry): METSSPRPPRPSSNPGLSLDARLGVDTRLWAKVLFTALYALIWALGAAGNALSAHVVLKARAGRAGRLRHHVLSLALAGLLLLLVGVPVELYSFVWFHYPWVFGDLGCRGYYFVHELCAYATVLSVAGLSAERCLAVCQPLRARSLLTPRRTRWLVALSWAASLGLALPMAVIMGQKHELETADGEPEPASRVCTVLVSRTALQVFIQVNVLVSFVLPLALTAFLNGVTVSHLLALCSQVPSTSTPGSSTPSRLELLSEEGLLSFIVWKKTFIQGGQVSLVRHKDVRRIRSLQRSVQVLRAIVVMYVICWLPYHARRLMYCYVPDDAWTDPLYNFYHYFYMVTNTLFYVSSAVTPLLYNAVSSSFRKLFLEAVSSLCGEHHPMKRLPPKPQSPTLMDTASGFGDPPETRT
T3 sequence (P41145 whole entry): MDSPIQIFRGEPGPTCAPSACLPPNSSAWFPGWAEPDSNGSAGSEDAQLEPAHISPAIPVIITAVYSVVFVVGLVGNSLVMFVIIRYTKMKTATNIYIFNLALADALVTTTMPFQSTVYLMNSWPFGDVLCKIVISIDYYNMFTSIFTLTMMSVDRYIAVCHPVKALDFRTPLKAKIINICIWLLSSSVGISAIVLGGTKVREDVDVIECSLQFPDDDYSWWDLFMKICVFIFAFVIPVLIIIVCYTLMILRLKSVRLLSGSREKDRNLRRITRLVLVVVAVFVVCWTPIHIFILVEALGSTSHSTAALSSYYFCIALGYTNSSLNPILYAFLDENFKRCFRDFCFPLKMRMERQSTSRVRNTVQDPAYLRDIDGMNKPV
T1 sequence (P35372 whole entry): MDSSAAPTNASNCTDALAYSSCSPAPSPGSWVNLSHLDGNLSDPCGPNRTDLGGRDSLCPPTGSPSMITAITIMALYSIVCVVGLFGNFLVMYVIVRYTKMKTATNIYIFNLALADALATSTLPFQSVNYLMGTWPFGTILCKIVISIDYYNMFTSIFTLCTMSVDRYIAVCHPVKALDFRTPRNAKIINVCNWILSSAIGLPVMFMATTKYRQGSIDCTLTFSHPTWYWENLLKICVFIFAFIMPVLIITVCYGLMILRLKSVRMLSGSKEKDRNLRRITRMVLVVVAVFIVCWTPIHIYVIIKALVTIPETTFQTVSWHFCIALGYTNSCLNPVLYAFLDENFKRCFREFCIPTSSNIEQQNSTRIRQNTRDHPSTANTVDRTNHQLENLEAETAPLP
T4 sequence (P30989 whole entry): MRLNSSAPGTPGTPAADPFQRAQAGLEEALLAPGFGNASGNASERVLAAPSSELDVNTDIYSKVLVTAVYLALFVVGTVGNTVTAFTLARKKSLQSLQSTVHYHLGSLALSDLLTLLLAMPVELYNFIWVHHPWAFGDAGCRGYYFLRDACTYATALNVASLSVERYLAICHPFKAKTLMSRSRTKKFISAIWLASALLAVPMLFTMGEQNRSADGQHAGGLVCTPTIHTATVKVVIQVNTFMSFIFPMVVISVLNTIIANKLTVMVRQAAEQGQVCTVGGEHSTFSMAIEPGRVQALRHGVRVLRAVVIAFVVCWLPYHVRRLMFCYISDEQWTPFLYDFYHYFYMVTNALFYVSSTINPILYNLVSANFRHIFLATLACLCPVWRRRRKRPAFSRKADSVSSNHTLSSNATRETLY

SMILES	Ki [1] [nM]	Ki [2] [nM]	Ki [3] [nM]	Ki [4] [nM]	Ki [5] [nM]	Ratio Ki [6]	EC50 [7] [nM]	Emax [8] [%]	EC50 [9] [nM]	Emax [10] [%]	EC50 [11] [nM]	Emax [12] [%]	EC50 [13] [nM]	Emax [14] [%]	Emax [15] [%]	EC50 [16] [nM]
Cc1cc(O)cc(C)c1C[C@H](N)C(=O)N[C@H](CCCNC(=N)N)C(=O)N[C@H]1Cc2ccccc2CN(CCC(=O)N[C@@H](CCCCN)C(=O)N[C@@H](CCCCN)C(=O)N2CCC[C@H]2C(=O)N2Cc3ccc(O)cc3C[C@H]2C(=O)N[C@H](C(=O)N[C@@H](CC(C)C)C(=O)O)C(C)(C)C)C1=O (H-[Dmt][dR][X1]KKP[X2][Tle]L-OH)	6.24	209	150	6830	75	2	45.6	94	2160	66	842	91	1560	20	–	–
CC(C)C[C@H](NC(=O)[C@@H](NC(=O)[C@H](Cc1ccc(O)cc1)NC(=O)[C@@H]1CCCN1C(=O)[C@H](CCCNC(=N)N)NC(=O)[C@@H](N)CCCNC(=N)N)C(C)(C)C)C(=O)O	–	–	–	–	–	–	–	–	–	–	–	–	–	–	97	–
Cc1cc(O)cc(C)c1C[C@H](NC(=O)[C@@H]1CCCN1C(=O)[C@H](CCCCN)NC(=O)[C@H](CCCCN)NC(=O)CCN1Cc2ccccc2C[C@H](NC(=O)[C@@H](CCCNC(=N)N)NC(=O)[C@@H](N)Cc2c(C)cc(O)cc2C)C1=O)C(=O)N[C@H](C(=O)N[C@@H](CC(C)C)C(=O)O)C(C)(C)C (H-[Dmt][dR][X1]KKP[Dmt][Tle]L-OH)	7.15	276	138	13	0.16	2	48.7	95	1960	62	898	60	1570	22	109	3.9
Cc1cc(O)cc(C)c1C[C@H](N)C(=O)N[C@H](CCCNC(=N)N)C(=O)N[C@H]1Cc2ccccc2CN(CCC(=O)N[C@@H](CCCNC(=N)N)C(=O)N[C@@H](CCCNC(=N)N)C(=O)N2CCC[C@H]2C(=O)N[C@@H](Cc2ccc(O)cc2)C(=O)N[C@H](C(=O)N[C@@H](CC(C)C)C(=O)O)C(C)(C)C)C1=O (H-[Dmt][dR][X1]RRPY[Tle]L-OH)	1.32	56.4	78.6	0.43	0.09	2	12.8	94	1330	72	301	106	514	34	111	0.24
Cc1cc(O)cc(C)c1C[C@H](N)C(=O)N[C@H](CCCNC(=N)N)C(=O)N[C@H]1Cc2ccccc2CN(CCC(=O)N[C@@H](CCCCN)C(=O)N[C@@H](CCCCN)C(=O)N2CCC[C@H]2C(=O)N[C@@H](Cc2ccc(O)cc2)C(=O)N[C@H](C(=O)N[C@@H](CC(C)C)C(=O)O)C(C)(C)C)C1=O (H-[Dmt][dR][X1]KKPY[Tle]L-OH)	4.89	213	201	2.3	0.29	2	64.6	99	2460	67	1320	87	1650	31	99	0.26
Cc1cc(O)cc(C)c1C[C@H](NC(=O)[C@@H]1CCCN1C(=O)[C@H](CCCNC(=N)N)NC(=O)[C@@H](N)CCCNC(=N)N)C(=O)N[C@H](C(=O)N[C@@H](CC(C)C)C(=O)O)C(C)(C)C	–	–	–	13.4	3	–	–	–	–	–	–	–	–	–	–	–
CC(C)C[C@H](NC(=O)[C@@H](NC(=O)[C@@H]1Cc2cc(O)ccc2CN1C(=O)[C@@H]1CCCN1C(=O)[C@H](CCCNC(=N)N)NC(=O)[C@@H](N)CCCNC(=N)N)C(C)(C)C)C(=O)O (H-RRP[X2][Tle]L-OH)	–	–	–	6680	132	–	–	–	–	–	–	–	–	–	–	–
